Assay results from different studies.
Protocols differ between the studies behind these lines.
PDGFRA V561D: Platelet-derived growth factor receptor alpha (PDGFRA, Homo sapiens, UniProt P16234, V561D)
PDGFRA D842V: Platelet-derived growth factor receptor alpha (PDGFRA, Homo sapiens, UniProt P16234, D842V)
PDGFRA: Platelet-derived growth factor receptor alpha (PDGFRA, Homo sapiens, UniProt P16234)

SMILES	target	read-out	mode	technique	concentration	quantity	result
Cc1cc(NC(=O)c2cccc3cc(-c4cccc5[nH]nc(N)c45)ccc23)ccc1F	PDGFRA V561D	enzyme activity	inhibitor	–	0.1 µM	activity vs control	4%
Cc1ccc(NC(=O)c2ccc(C)c(C(F)(F)F)c2)cc1C#Cc1nn(C2CCC(O)CC2)c2ncnc(N)c12 (stereo not drawn)	PDGFRA D842V	enzyme activity	inhibitor	–	10 µM	remaining activity	0%
Cn1nc(C(=O)NCc2ccc(C(=O)O)cc2)cc1-c1ccc2[nH]ccc2c1	PDGFRA	cell-free assay	–	competition with immobilised ligand	0.1 µM	remaining binding	100%
COc1cc(-c2cc(-c3ccc(N4CCNCC4)cc3)cnc2N)cc(OC)c1OC	PDGFRA V561D	enzyme activity	inhibitor	–	1 µM	inhibition	86%
Cc1ccc(C(=O)NCc2ccsc2)cc1C#Cc1cn(C(C)C)c2ncnc(N)c12	PDGFRA D842V	enzyme activity	inhibitor	–	1 µM	activity vs control	2%
Cc1cnc(NC2CCOCC2)nc1-n1cnc(C(=O)NC(CN)c2cc(F)cc(Cl)c2)c1 (stereo not drawn)	PDGFRA V561D	enzyme activity	inhibitor	radiometric	1 µM	remaining activity	100%
CNC(=O)c1cc(Oc2ccc(NC(=O)Nc3ccc(Cl)c(C(F)(F)F)c3)cc2)ccn1	PDGFRA D842V	enzyme activity	inhibitor	–	0.3 µM	inhibition	86%
NS(=O)(=O)c1cc(NC(=O)Cc2ccccc2)ccc1Oc1cccc(Cl)c1	PDGFRA	cell-free assay	–	competition with immobilised ligand	1 µM	remaining binding	80%
CCCOc1ccc(OC)c(F)c1C(=O)c1ccc(C(=O)N[C@@H]2CNC[C@H]2NC(=O)c2ccc3[nH]ncc3c2)cc1	PDGFRA	enzyme activity	inhibitor	–	10 µM	remaining activity	89%
